Test results reported in ChEMBL document CHEMBL1154379, “Soluble polyphenols: synthesis and bioavailability of 3,4',5-tri(alpha-D-glucose-3-O-succinyl) resveratrol” (Bioorg Med Chem Lett, 2009).
In brackets after ≈: the same amount, converted by molar mass.

Assays:
[1] = Cmax in intragastrically dosed rat at 0.09 mmol/kg after 10 mins; type: ADME, organism-based; design: dose 0.09 mmol/kg, route intragastric; details: in vivo, po
Method in brief: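 Rats dosed intragastrically, with the same animals receiving both resveratrol and the glucosylsuccinyl derivative. Blood was sampled over time. Circulating species were identified by HPLC-UV at 320 nm and LC–MS against synthesized phase II metabolite standards (sulfates, glucuronides), with confirmation by enzymatic treatment. Cmax was read from concentration–time curves.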

[2] = test system: Rattus norvegicus; experiment: AUC in intragastrically dosed rat assessed as total metabolite level at 0.09 mmol/kg after 10 mins; type: ADME, organism-based, Plasma; design: dose 0.09 mmol/kg, time < 0.166667 hr, route intragastric; details: in vivo, po
Method in brief: (§1)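 Rats received intragastric doses, with the same animals given both resveratrol and the derivative to limit individual variability. Blood was sampled over time. Circulating resveratrol and its sulfate and glucuronide conjugates were identified by HPLC–UV at 320 nm and LC–MS against synthesized phase II metabolite standards, confirmed by enzymatic treatment. Cmax and AUC were taken from concentration–time curves.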

[3] = test system: Rattus norvegicus; experiment: AUC in intragastrically dosed rat assessed as resveratrol sulfate level at 0.09 mmol/kg after 10 mins; type: ADME, organism-based, Plasma; design: dose 0.09 mmol/kg, time < 0.166667 hr, route intragastric; details: in vivo, po; method in brief: as §1
[4] = test system: Rattus norvegicus; experiment: AUC in intragastrically dosed rat assessed as resveratrol level at 0.09 mmol/kg after 10 mins; type: ADME, organism-based, Plasma; design: time < 0.166667 hr, dose 0.09 mmol/kg, route intragastric; details: in vivo, po; method in brief: as §1
[5] = test system: Rattus norvegicus; experiment: AUC in intragastrically dosed rat assessed as resveratrol glucuronide level at 0.09 mmol/kg after 10 mins; type: ADME, organism-based, Plasma; design: time < 0.166667 hr, dose 0.09 mmol/kg, route intragastric; details: in vivo, po; method in brief: as §1
[6] = test system: Rattus norvegicus; experiment: AUC in intragastrically dosed rat assessed as resveratrol disulfate level at 0.09 mmol/kg after 10 mins; type: ADME, organism-based, Plasma; design: time < 0.166667 hr, dose 0.09 mmol/kg, route intragastric; details: in vivo, po; method in brief: as §1
[7] = Solubility in water at room temperature; type: physicochemical
[8] = Chemical stability in 1N HCl solution assessed as compound remaining at 37degC; type: physicochemical; details: buffer
Method in brief: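 The compound was incubated in 1 N HCl at 37 °C for 6 h and analysed by LC–MS. The amount remaining is expressed as % of the initial molar amount.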

[9] = Solubility in pH 9 buffer; type: physicochemical

SMILES | Cmax [1] [nM] | AUC [2] [µM·h] | AUC [3] [µM·h] | AUC [4] [µM·h] | AUC [5] [µM·h] | AUC [6] [µM·h] | solubility [7] [mg/mL] | Stability [8] [%] | solubility [9] [mg/mL]
Oc1ccc(/C=C/c2cc(O)cc(O)c2)cc1 [RESVERATROL] | 1200 | 53.4 | 2.4 | 1.1 | 35.5 | 14.4 |  |  | 
O=C(CCC(=O)O[C@@H]1[C@@H](O)[C@@H](O)O[C@H](CO)[C@H]1O)Oc1ccc(/C=C/c2cc(OC(=O)CCC(=O)O[C@@H]3[C@@H](O)[C@@H](O)O[C@H](CO)[C@H]3O)cc(OC(=O)CCC(=O)O[C@@H]3[C@@H](O)[C@@H](O)O[C@H](CO)[C@H]3O)c2)cc1 |  | 51.8 | 3.5 | 0.2 | 21.2 | 27 | 90 (≈ 88.7 mM) | 80 | 
C[C@@H]1O[C@@H](OC[C@H]2O[C@@H](Oc3c(-c4ccc(O)c(O)c4)oc4cc(O)cc(O)c4c3=O)[C@H](O)[C@@H](O)[C@@H]2O)[C@H](O)[C@H](O)[C@H]1O [RUTIN] |  |  |  |  |  |  |  |  | 2.3 (≈ 3.77 mM)
